Laboratory results: ChEMBL document CHEMBL4513216, “Probing the Open Global Health Chemical Diversity Library for Multistage-Active Starting Points for Next-Generation Antimalarials” (ACS Infect Dis, 2020)

assay: Toxicity liver stage against HepG2, at 10uM; type: cell-based; set-up: test concentration 10 uM, cell line HepG2-A16-CD81EGFP; settings: human, HepG2-A16-CD81EGFP cells; read-out: INHIBITION
Method in brief: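 Uninfected HepG2-A16-CD81EGFP cells, 3 × 10^3 per well, 1536-well, plated on prespotted compound at 10 μM final, parasite-free screening media added to match infected plates; puromycin 10 μM positive, DMSO 0.5% negative; run in parallel with 48 h PbLuc assay at 37 °C, 5% CO2; viability by CellTiter-Glo luminescence, normalized to controls.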

First: COCCn1cnc2ccc(NC(=O)c3c(C)noc3C)cc2c1=O
Second: COCc1cccc(NC(=O)NCc2ncc(C)c(OC)c2C)c1
The cytotoxicity at 10 µM of the first is higher: 4.13% for the first, -1.21% for the second.

Going from O=C(Nc1cc(C(F)(F)F)ccc1Cl)c1ccc(N2CCCC2)nn1 to CC(CNC(=O)c1ccc(F)cc1Cl)N1CCCC1 (stereo unspecified), the cytotoxicity at 10 µM rises from -4.43% to 14.4%.

Going from O=S(=O)(c1cccs1)N1CCC(c2nc(-c3cccs3)no2)CC1 to CN1C(=O)[C@@H]2CC[C@H]1CN(C(=O)c1csc(Cc3ccccc3)n1)C2, the cytotoxicity at 10 µM falls from 6.14% to 3.75%.

First: CC(C)(C)NC(=O)NCc1cnn2ccccc12
Second: Cc1cc2c(cc1NC(=O)NC(C)(C)C)OCO2
The cytotoxicity at 10 µM of the first is lower: -11.9% for the first, -1.47% for the second.

Compared with CC(=O)N1CCC(c2nn(C)c(=O)n2-c2ccccc2)CC1, CC(C)n1ccnc1C1CCN(C(=O)c2ccccc2)CC1 is lower in cytotoxicity at 10 µM: -2.05% for the first, -10.9% for the second.

Compared with Cc1cccc(CN2CC3(CCN(C(=O)C4CC4)CC3)OCC2=O)n1, CNC(=O)CN1CCOCC12CCN(C(=O)c1ccccc1)CC2 is lower in cytotoxicity at 10 µM: -4.67% for the first, -82.2% for the second.

Going from Cc1noc(C2CCN(C(=O)C3CCCO3)CC2)n1 (stereo unspecified) to CN1CCOC(C(=O)N2CCC3(CCCC3)CC2)C1 (stereo unspecified), the cytotoxicity at 10 µM falls from 3.95% to -1.52%.

Going from CN(C)C(=O)CN1CCCC(c2cncc(-c3cccc(Cl)c3)n2)C1 (stereo unspecified) to O=c1cc(-c2ccncc2)nc(-c2ccc(CN3CC[C@@H](O)C3)cc2)[nH]1, the cytotoxicity at 10 µM falls from 24% to 3.03%.

First: Cc1ccc(CN2CCCC2(C(N)=O)c2cnccn2)c(C)c1 (stereo unspecified)
Second: Cc1ccc2nc(N3CCN(CC(=O)NC(C)C)CC3)cc(C)c2c1
The cytotoxicity at 10 µM of the first is higher: 4.11% for the first, -14.7% for the second.

Going from CC(C)(C)c1nc(CN(Cc2ccccc2F)C2CCCCC2)no1 to Cc1nc(CN2CCCN(Cc3nc4c(F)cccc4[nH]3)CC2)no1, the cytotoxicity at 10 µM rises from -2.65% to 0.601%.

Compared with COc1ccc(C(C)NCc2scnc2C)cc1Cn1cccn1 (stereo unspecified), COc1c(CNCc2cccc(CN(C)C)c2)c(C)nn1C is lower in cytotoxicity at 10 µM: -3.53% for the first, -9.95% for the second.

First: Cc1nc(Cn2cncc(Br)c2=O)no1
Second: CNC(=O)c1nc(Cn2ncc3ccccc3c2=O)no1
The cytotoxicity at 10 µM of the first is lower: -12.2% for the first, 6.6% for the second.

Going from Oc1cccc(CNCC2CCCO2)c1 (stereo unspecified) to O=C(Cn1cc(C2CC2)nn1)N(Cc1cccs1)CC1CCCO1 (stereo unspecified), the cytotoxicity at 10 µM falls from -1.37% to -4.58%.

Going from CCN(C)Cc1cccc(CNC(=O)CSCc2ccncc2)c1 to CCNC(=O)Cn1ncc(N(C)CCc2ccccc2)cc1=O, the cytotoxicity at 10 µM rises from 4.31% to 5.69%.

First: CCc1nnc2n1CCN(c1nc3ccccc3o1)C2
Second: CCNc1cc2c(nn1)CCN(C(=O)c1cc3nc(C)ccc3o1)C2
The cytotoxicity at 10 µM of the first is higher: 2.11% for the first, -3.85% for the second.

Going from O=c1n(CCNCc2ccc(-c3ccccc3)cc2)nc2ccccn12 to CCNC(=O)Cc1ccc(-c2cccc3c2CCNC3)cc1, the cytotoxicity at 10 µM rises from 0.932% to 13.6%.

First: Cc1cnn(CCNCc2c(C(C)C)nn(C)c2Cl)c1
Second: CCC(NCCn1cc(C)cn1)C(=O)Nc1cc(C)on1 (stereo unspecified)
The cytotoxicity at 10 µM of the first is lower: -14% for the first, 4.52% for the second.

First: O=C(c1cccnc1)N1CCSCC1
Second: CC(C)N1CCOCC2(CCCN(C(=O)CCc3cccnc3)C2)C1 (stereo unspecified)
The cytotoxicity at 10 µM of the first is lower: -15.1% for the first, 2.66% for the second.

Compared with O=c1oc(-c2cccs2)nn1CC(O)c1ccccc1F (stereo unspecified), CC(O)(CNC(=O)c1cccnc1-n1cccn1)c1cccs1 (stereo unspecified) is higher in cytotoxicity at 10 µM: -14.7% for the first, 7.9% for the second.

First: CC(C)c1ccc(C2(C(=O)NCCS(N)(=O)=O)CCC2)cc1
Second: CCOc1ccc(Cl)c(C(=O)NCCS(N)(=O)=O)n1
The cytotoxicity at 10 µM of the first is higher: -2% for the first, -8.72% for the second.

Going from CCc1csc(C2CCCN(C(=O)c3ccc4c(c3)OCO4)C2)n1 (stereo unspecified) to CCc1nccn1C1CCCN(C(=O)c2ccc3[nH]c(=O)[nH]c3c2)C1 (stereo unspecified), the cytotoxicity at 10 µM falls from 1.71% to -3.71%.

Compared with CC(C)c1ncncc1C(=O)NCCN1CCCCCC1, O=C(NCCN1CCCCC1)c1scnc1Cl is lower in cytotoxicity at 10 µM: 5.15% for the first, -7.69% for the second.

Going from O=C(c1ccncc1)N(CCO)Cc1cc(Br)ccc1F to CNC(=O)CCN(C)c1nc(-c2ccncc2)nc2c1CCNC2, the cytotoxicity at 10 µM falls from 10.2% to -1.54%.

First: CN(C)c1ncccc1CNCc1ccc(N2CCOCC2)cc1
Second: Cc1nn(C)c(N2CCOCC2)c1CNC1CCc2ccccc2C1 (stereo unspecified)
The cytotoxicity at 10 µM of the first is higher: 5.95% for the first, -11.4% for the second.

Compared with Cc1nnc(CN2CCCC2c2cccc(Br)c2)o1 (stereo unspecified), Cc1ccc(-c2nnc(CN3CC[C@H](CO)[C@@H](O)C3)o2)n1C is lower in cytotoxicity at 10 µM: -3.51% for the first, -4.39% for the second.

Going from CC1CCN(CC(O)CNc2ccc(Cl)cn2)CC1 (stereo unspecified) to Fc1ccc(CN2CCC(c3n[nH]c4nccnc34)CC2)cc1F, the cytotoxicity at 10 µM falls from 17.2% to -11.8%.

Going from O=S(=O)(Nc1nccs1)c1cc(Cl)cc2c1OCC2 to COc1ccc(S(=O)(=O)NC(=O)COc2ccc3c(c2)CCC3)cc1, the cytotoxicity at 10 µM falls from -2.19% to -6.72%.

Going from CCc1cc(CNC(=O)N2Cc3ccccc3N(C)CC2C)[nH]n1 (stereo unspecified) to CCc1nncn1CCNC(=O)N1CCN(Cc2ccccc2)CC1, the cytotoxicity at 10 µM falls from 16.3% to 3.84%.

First: Cc1cc(=O)n2nc(Oc3cccc(I)c3)sc2n1
Second: Cc1cc2[nH]c(CN3CCOC(c4ccc(Cl)cc4)C3)cc(=O)n2n1 (stereo unspecified)
The cytotoxicity at 10 µM of the first is higher: 3.63% for the first, 1.91% for the second.

First: CCC(C#N)NC(=O)c1ccc(Oc2cccnc2)cc1 (stereo unspecified)
Second: COc1ccc(NC(=O)c2ccc(-n3ncc(C#N)c3N)cc2)cn1
The cytotoxicity at 10 µM of the first is lower: -5.82% for the first, -5.77% for the second.

Compared with Cc1cnn(Cc2cc(F)ccc2F)c1NC(=O)NC1CC1, COc1c(CNC2CCc3cc(F)ccc32)c(C)nn1C (stereo unspecified) is lower in cytotoxicity at 10 µM: 16.9% for the first, -8.11% for the second.

Compared with CCc1nc(CN2CCCN(Cc3cnn(C)c3)CC2)no1, CCOCC1CN(Cc2cnn(C)c2)Cc2cnn(C)c21 (stereo unspecified) is lower in cytotoxicity at 10 µM: -2% for the first, -89.6% for the second.

Going from Cc1ncoc1C(=O)N1CC[C@@]2(C[C@H](NS(C)(=O)=O)CCO2)C1 to O=C(c1ccccn1)N1CCCC2(CCN(c3ccsc3)C2=O)C1 (stereo unspecified), the cytotoxicity at 10 µM falls from -73% to -136%.

Compared with CCS(=O)(=O)NC1CCc2c(ccc(=O)n2CC2CC2)C1 (stereo unspecified), Cn1cc(CN2CCC(CCC(=O)NC3CC3)CC2)cn1 is higher in cytotoxicity at 10 µM: -67.2% for the first, 9.27% for the second.

Compared with CC(C)NC(=O)C1CN(C(=O)NCc2ccccc2)CC12CCOCC2 (stereo unspecified), O=C(C1CCOCC1)N1CC[C@@H](N2CCOCC2)[C@@H]1Cc1ccccc1 is higher in cytotoxicity at 10 µM: -84.6% for the first, -77.2% for the second.

Compared with Cc1noc(C)c1C(=O)N1C[C@@H]2CN(Cc3cccnc3)CCO[C@@H]2C1, Cc1cnn(CC2CN(Cc3nc(C)c4ccccc4n3)CCO2)c1 (stereo unspecified) is lower in cytotoxicity at 10 µM: 5.75% for the first, -35.6% for the second.

First: CC(=O)N1CC[C@H]2OCC[C@@H](C(=O)NCc3ccco3)[C@H]2C1
Second: CC(=O)NCC(=O)N(CCN1CCOCC1)Cc1ccco1
The cytotoxicity at 10 µM of the first is lower: -81.5% for the first, -9.04% for the second.

First: CCOC[C@@H]1CCC[C@@]12CN(Cc1nccs1)CCO2
Second: Cn1cc(CN2CCC[C@]3(C[C@@H](Oc4ncccc4F)CO3)C2)cn1
The cytotoxicity at 10 µM of the first is lower: 1.77% for the first, 9.66% for the second.

Going from Cc1cc(N[C@H]2CN(CC(C)(C)N3CCOCC3)C[C@@H]2C2CC2)ncn1 to CC(C)(C)c1cc(CN2CCOCC(O)C2)n[nH]1 (stereo unspecified), the cytotoxicity at 10 µM falls from 2.03% to -3.89%.

First: CCc1nc(C)c(C2CC(=O)Nc3c2c(C(C)(C)C)nn3C)[nH]1 (stereo unspecified)
Second: CCN(C)Cc1n[nH]c(=O)n1-c1cc(F)ccc1C
The cytotoxicity at 10 µM of the first is lower: 2.63% for the first, 11.4% for the second.

Going from COCC[C@]1(O)CCN(Cc2nc(C(C)C)cs2)C[C@H]1C to CCC1CN(Cc2nc(C(C)C)no2)CCC(=O)N1Cc1ccccc1 (stereo unspecified), the cytotoxicity at 10 µM rises from -6.26% to 5.08%.

Going from CCNc1ncc(C(=O)NCc2csc(C)n2)cn1 to Cn1cc(-c2cnc(N3CCOCC3)nc2)cc1C(=O)NCCO, the cytotoxicity at 10 µM falls from 12.5% to 7.15%.

Going from CCC(=O)N1CCN(C(=O)CCn2cc(Cl)cn2)[C@H]2CS(=O)(=O)C[C@H]21 to O=C(CCn1ccccc1=O)N1CCN(Cc2cccc(Cl)c2)CC1, the cytotoxicity at 10 µM rises from -6.39% to -1.97%.

Compared with Cc1ccc(NC2CCCN(CCCc3ccccc3)C2)nn1 (stereo unspecified), Cc1ccc(N(C)C2CCN(C(=O)CCc3ccco3)CC2)nn1 is lower in cytotoxicity at 10 µM: -2.81% for the first, -7% for the second.

First: Cc1ccc2nc(C(=O)N3CC(n4nc(C)cc4C)C3)cn2c1
Second: Cc1cccc(-n2c(C)cc(C(=O)N3CCn4c(C)nnc4C3)c2C)c1
The cytotoxicity at 10 µM of the first is higher: 5.53% for the first, -4.86% for the second.

First: COCCN(C)C[C@H]1C[C@@H](CO)CN(C(=O)c2ccn(C)c(=O)c2)C1
Second: COCC1CN(C(=O)Cc2cccc(F)c2)Cc2ccnn2C1 (stereo unspecified)
The cytotoxicity at 10 µM of the first is higher: 2.14% for the first, -73% for the second.

Compared with Nc1cc(-c2cc(O)cc(C(=O)O)c2)c2cc[nH]c2n1, O=C(c1ccc[nH]1)N1CCC2(CC1)C(=O)Nc1ccccc12 is lower in cytotoxicity at 10 µM: 6.77% for the first, 2.09% for the second.

Going from Cc1ccc(OC2CCN(C(=O)Cc3c(C)[nH]c(=O)[nH]c3=O)CC2)cc1 to COc1ccc(CC(=O)N2C[C@@H]3COC[C@]3(CN(C)C)C2)cc1, the cytotoxicity at 10 µM falls from 6.45% to -3.01%.

Compared with CCc1oc(C(=O)N(C)Cc2nonc2C)cc1CN(CC)CC, CCN(Cc1cccc(C(=O)Nc2cn(C)nn2)c1)[C@H]1COC[C@@H]1O is higher in cytotoxicity at 10 µM: -10.3% for the first, -2.77% for the second.

Compared with COCCn1ccnc1C1CCCN(C(=O)c2ccncc2F)C1 (stereo unspecified), CN(C)CCCn1ccnc1C1CCCN(c2cc(N)ncn2)C1 (stereo unspecified) is lower in cytotoxicity at 10 µM: 0.0773% for the first, -2.1% for the second.

First: Cc1ocnc1C(=O)N1CCCN(Cc2cscn2)CC1
Second: Cc1csc(N2CCCN(C(=O)C(C)n3ccnc3)CC2)n1 (stereo unspecified)
The cytotoxicity at 10 µM of the first is higher: -7.22% for the first, -9.46% for the second.

Going from CC(C(=O)N1CCCN(c2ncccc2C#N)CC1)n1cccn1 (stereo unspecified) to NC(=O)c1csc(C(=O)N2CCCC(n3ccnc3)C2)c1 (stereo unspecified), the cytotoxicity at 10 µM rises from -4.3% to -2.07%.

Compared with O=C(NCC1CCOC1)c1ccc(OCC(F)(F)F)nc1 (stereo unspecified), Cc1nc(Cc2ccc(F)cc2)cc(C2COCCN2)n1 (stereo unspecified) is higher in cytotoxicity at 10 µM: -5.64% for the first, 3.44% for the second.

First: CN(CC1COc2ccccc2O1)C(=O)NCCCn1cncn1 (stereo unspecified)
Second: CCC1=N[C@@]2(CC[C@@H]3CN(Cc4ccc(Cl)cc4)C[C@@H]32)C(=O)N1
The cytotoxicity at 10 µM of the first is lower: -0.884% for the first, 3.6% for the second.

Compared with CO[C@@H]1CCN(Cc2c(C)noc2C)[C@@H]2CN(Cc3ccco3)C[C@@H]21, Cc1ccsc1CN1CCc2nc3ccsc3c(=O)n2CC1 is lower in cytotoxicity at 10 µM: 8.64% for the first, 8.52% for the second.

c1cnc2c(c1)cc([C@H]1CCCO1)n2CCN1CCCCC1 showed a cytotoxicity at 10 µM of 4.99%.
